Experimental data taken from ChEMBL document CHEMBL1133715, “Dual function glutamate-related ligands: discovery of a novel, potent inhibitor of glutamate carboxypeptidase II possessing mGluR3 agonist activity” (J Med Chem, 2000).
Several values for one entry are separate records, joined by “and”; a condition that tells them apart may be missing. Identical values can stand only once. Activity calls are given as the source filed them. The rule behind the calls is not given here.

What was measured:
[1] = molecular target: Metabotropic glutamate receptor 3 (Homo sapiens, UniProt Q14832); assay: Agonist potency against cloned Metabotropic glutamate receptor 3; assay type: functional
In short: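 mGluR3 activity was measured on a chimeric mGluR3/1a receptor, which carries mGluR3 pharmacology but couples to phospholipase C. Agonist response was read as accumulation of inositol phosphates.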

[2] = tested on: CHO; assay: Inhibitory activity against N-acetyl-L-aspartyl-L-glutamate (NAAG) peptidase of rat stably expressed in CHO cells at 100 uM; assay type: cell-based
[3] = tested on: CHO; assay: Inhibitory activity against N-acetyl-L-aspartyl-L-glutamate (NAAG) peptidase of rat stably expressed in CHO cells at 100 uM; NA=no activity; assay type: cell-based

Chain of Metabotropic glutamate receptor 3 (Q14832 whole entry): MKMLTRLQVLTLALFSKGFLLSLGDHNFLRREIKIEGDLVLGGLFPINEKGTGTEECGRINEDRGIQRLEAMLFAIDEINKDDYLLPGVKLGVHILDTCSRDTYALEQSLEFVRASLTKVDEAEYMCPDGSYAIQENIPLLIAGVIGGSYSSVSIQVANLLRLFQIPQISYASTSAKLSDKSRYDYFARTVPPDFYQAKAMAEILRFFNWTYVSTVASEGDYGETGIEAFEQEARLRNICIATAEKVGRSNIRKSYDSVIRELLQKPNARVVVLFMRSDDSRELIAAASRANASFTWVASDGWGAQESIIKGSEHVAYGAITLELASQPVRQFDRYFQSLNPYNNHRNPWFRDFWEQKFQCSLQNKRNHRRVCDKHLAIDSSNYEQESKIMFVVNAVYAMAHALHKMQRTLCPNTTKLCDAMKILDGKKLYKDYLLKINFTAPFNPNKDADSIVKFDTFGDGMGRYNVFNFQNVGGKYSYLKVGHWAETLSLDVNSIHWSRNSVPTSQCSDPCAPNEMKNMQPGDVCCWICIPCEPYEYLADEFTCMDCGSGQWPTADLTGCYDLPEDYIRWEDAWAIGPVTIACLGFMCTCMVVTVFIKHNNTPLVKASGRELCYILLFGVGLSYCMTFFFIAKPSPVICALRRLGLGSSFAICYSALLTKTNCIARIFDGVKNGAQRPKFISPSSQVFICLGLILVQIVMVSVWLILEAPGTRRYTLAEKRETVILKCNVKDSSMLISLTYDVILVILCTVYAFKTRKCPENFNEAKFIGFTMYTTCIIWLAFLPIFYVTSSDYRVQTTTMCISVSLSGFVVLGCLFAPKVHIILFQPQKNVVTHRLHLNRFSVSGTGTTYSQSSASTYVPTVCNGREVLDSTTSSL

Row | EC50 [1] | SMILES | inhibition [2] | inhibition [3]
1 | 39 µM and 45 µM and 51 µM | O=C(O)CCC(CP(=O)(O)CC(CCC(=O)O)C(=O)O)C(=O)O (stereo unspecified) | 21.7% and 6.9% and 22.3% | –
2 | – | O=C(O)CCC(=O)CC(CCC(=O)O)C(=O)O (stereo unspecified) | 35% | –
3 | > 300 µM | O=C(O)CCC(CC(=O)CC(CCC(=O)O)C(=O)O)C(=O)O (stereo unspecified) | – | inactive
4 | 33 µM | O=C(O)CC[C@H](CP(=O)(O)C[C@H](CCC(=O)O)C(=O)O)C(=O)O | – | –
